Experimental data from ChEMBL document CHEMBL1125659, “Optical isomers of rocastine and close analogues: synthesis and H1 antihistaminic activity of its enantiomers and their structural relationship to the classical antihistamines” (J Med Chem, 1991).

Columns and labels:
Cavia porcellus [1] = assay: Protection against histamine-induced lethality in guinea pig at 1 hr pretreatment time upon peroral administration.; type: functional; settings: po
Summary of the method: (§1)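 Female English short-hair guinea pigs (250–500 g), fasted overnight, dosed orally by gavage at set times before intravenous histamine challenge (1.2 mg/kg). Survival at 24 h postchallenge scored as protection. Groups of 5–10 animals per treatment; ED50 by Litchfield–Wilcoxon or computer probit analysis.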

Histamine H1 receptor [2] = target: T1, Histamine H1 receptor (Cavia porcellus, UniProt P31389); assay: Inhibition of [3H]mepyramine binding to the histamine receptor in guinea pig cortex; type: tissue-based
Summary of the method: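 Cerebral cortex from female Dunkin-Hartley guinea pigs (200–500 g) homogenized in cold 50 mM Na/K phosphate pH 7.5, washed by three 48000g 4 °C spins, used fresh same day. [3H]mepyramine (15 nM stock, 23 Ci/mmol) incubated with membranes 20 min at 25 °C; filtration, scintillation counting. Six concentrations in triplicate; IC50 by linear/nonlinear curve fitting.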

Cavia porcellus [3] = assay: Protection against histamine-induced lethality in guinea pig at 6 hr pretreatment time upon peroral administration.; type: functional; settings: po; summary of the method: as §1
Histamine H1 receptor [4] = target: T1, Histamine H1 receptor; assay: Inhibition of [3H]mepyramine binding to the Histamine H1 receptor in guinea pig cortex; type: tissue-based
Summary of the method: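 Cerebral cortex from female Dunkin-Hartley guinea pigs (200–500 g) homogenized in cold 50 mM Na/K phosphate pH 7.5, washed by three 48000g 4 °C spins, used fresh same day. Six concentrations in triplicate; IC50 by linear/nonlinear curve fitting.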

Cavia porcellus [5] = assay: Protection against histamine-induced lethality in guinea pig at 24 hr pretreatment time upon peroral administration; type: functional; settings: po; summary of the method: as §1
Cavia porcellus [6] = assay: Protection against histamine-induced lethality in guinea pig at 24 hr pretreatment time upon peroral administration.; type: functional; settings: po; summary of the method: as §1

T1 sequence (P31389 whole entry): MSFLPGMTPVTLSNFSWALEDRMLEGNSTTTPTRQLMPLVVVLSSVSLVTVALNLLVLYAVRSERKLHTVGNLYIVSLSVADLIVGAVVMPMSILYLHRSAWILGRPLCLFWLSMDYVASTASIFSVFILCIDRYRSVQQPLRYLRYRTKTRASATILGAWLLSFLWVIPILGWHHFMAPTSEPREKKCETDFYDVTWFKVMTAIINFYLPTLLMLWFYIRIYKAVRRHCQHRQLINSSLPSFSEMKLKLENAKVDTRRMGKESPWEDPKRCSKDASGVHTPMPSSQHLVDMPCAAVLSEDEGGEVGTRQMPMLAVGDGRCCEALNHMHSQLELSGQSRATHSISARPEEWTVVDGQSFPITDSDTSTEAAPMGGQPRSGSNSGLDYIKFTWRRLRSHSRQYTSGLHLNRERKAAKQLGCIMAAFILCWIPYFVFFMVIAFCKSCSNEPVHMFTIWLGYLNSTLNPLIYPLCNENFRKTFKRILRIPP

Q: With `CN(C)CC[C@@H]1CN(C)C(=S)c2cccnc2O1` as the molecule, how does the ED50 (Cavia porcellus [1]) read?
A: 0.07 mg/kg

Q: And the IC50 (Histamine H1 receptor [2])?
A: 30 nM

Q: And the ED50 (Cavia porcellus [3])?
A: 2.96 mg/kg

Q: How did the ED50 (Cavia porcellus [1]) turn out when `CN(C)CCC(c1ccccn1)c1ccc(Cl)cn1` (configuration not stated) was run?
A: 0.009 mg/kg

Q: And the IC50 (Histamine H1 receptor [4])?
A: 24 nM

Q: Which results are given for `CN(C)CC[C@@H]1CN(C)C(=S)c2cc(Cl)cnc2O1`?
A: ED50 (Cavia porcellus [1]): 0.013 mg/kg; ED50 (Cavia porcellus [5]): 58 mg/kg; IC50 (Histamine H1 receptor [2]): 1.9 nM; ED50 (Cavia porcellus [3]): 0.15 mg/kg

Q: With `CN1C[C@H](CCN2CCC2)Oc2ncc(Cl)cc2C1=S` as the molecule, how does the ED50 (Cavia porcellus [1]) read?
A: 8.28 mg/kg

Q: And the IC50 (Histamine H1 receptor [4])?
A: 870 nM

Q: `CN(C)CC[C@H]1CN(C)C(=S)c2cccnc2O1` was tested. Which ED50 (Cavia porcellus [1]) did it give?
A: 23 mg/kg

Q: And the IC50 (Histamine H1 receptor [4])?
A: 21000 nM

Q: For `CN1C[C@@H](CCN2CCC2)Oc2ncc(Cl)cc2C1=S`, which ED50 (Cavia porcellus [6]) is on record?
A: 0.21 mg/kg

Q: And the ED50 (Cavia porcellus [1])?
A: 0.0054 mg/kg

Q: And the IC50 (Histamine H1 receptor [2])?
A: 0.26 nM

Q: And the ED50 (Cavia porcellus [3])?
A: 0.0078 mg/kg

Q: How did the ED50 (Cavia porcellus [1]) turn out when `CN(C)CCC(c1ccc(Cl)cc1)c1ccc(Cl)cn1` (configuration not stated) was run?
A: > 10 mg/kg

Q: And the IC50 (Histamine H1 receptor [4])?
A: 430 nM

Q: What does the source list for `CN(C)CC[C@H]1CN(C)C(=S)c2cc(Cl)cnc2O1`?
A: ED50 (Cavia porcellus [1]): 66.8 mg/kg; IC50 (Histamine H1 receptor [4]): 11900 nM

Q: How did the ED50 (Cavia porcellus [1]) turn out when `CN(C)CCC(c1ccc(Cl)cc1)c1ccccn1` (configuration not stated) [CHLORPHENIRAMINE] was run?
A: 0.18 mg/kg
